ChEMBL document CHEMBL1124946, “Cephalosporins to carbapenems: 1-oxygenated carbapenems and carbapenams” (1990)

Key:
[1] = In vitro minimal inhibitory concentration (MIC) in brain-heart infusion broth in the presence of hog liver esterase(1:1.5) in Serr. marc. 095; assay type: functional; details: Serratia marcescens
Summary of the method: (§1)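 Two-fold serial broth dilution in brain-heart infusion broth. POM ester prodrugs were incubated with hog liver esterase (1:1.5) in the broth so the ester is converted in situ to the free acid. The MIC is the lowest concentration that inhibits growth.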

Citrobacter koseri [2] = assay: In vitro minimal inhibitory concentration in brain-heart infusion broth in presence of hog liver esterase(1:1.5) in Citrobacter diversus 031; assay type: functional; summary of the method: as §1
Escherichia coli [3] = assay: In vitro minimal inhibitory concentration (MIC) in brain-heart infusion broth in the presence of hog liver esterase(1:1.5) in Escherichia coli 129; assay type: functional; summary of the method: as §1
Klebsiella pneumoniae [4] = assay: In vitro minimal inhibitory concentration in brain-heart infusion broth in the presence of hog liver esterase(1:1.5) in Klebsiella pneumoniae 079; assay type: functional; summary of the method: as §1
Escherichia coli [5] = assay: In vitro minimal inhibitory concentration (MIC) in brain-heart infusion broth in the presence of hog liver esterase(1:1.5) in Escherichia coli 266; assay type: functional; summary of the method: as §1
Morganella morganii = assay: In vitro minimal inhibitory concentration (MIC) in brain-heart infusion broth in the presence of hog liver esterase(1:1.5) in Morganella morganii 001; assay type: functional; summary of the method: as §1
Staphylococcus aureus [6] = assay: In vitro minimal inhibitory concentration (MIC) in brain-heart infusion broth in the presence of hog liver esterase(1:1.5) in Staphylococcus aureus 400; assay type: functional; summary of the method: as §1
Pseudomonas aeruginosa = assay: In vitro minimal inhibitory concentration (MIC) in brain-heart infusion broth in the presence of hog liver esterase(1:1.5) in Pseudomonas aeruginosa 104; assay type: functional; summary of the method: as §1
Staphylococcus aureus [7] = assay: In vitro minimal inhibitory concentration (MIC) in brain-heart infusion broth in the presence of hog liver esterase(1:1.5) in Staphylococcus aureus 005; assay type: functional; summary of the method: as §1
Enterobacter cloacae [8] = assay: In vitro minimal inhibitory concentration (MIC) in brain-heart infusion broth in the presence of hog liver esterase(1:1.5) in […] 009; assay type: functional; summary of the method: as §1
Haemophilus influenzae = assay: In vitro minimal inhibitory concentration (MIC) in brain-heart infusion broth in the presence of hog liver esterase(1:1.5) in Haemophilus influenzae 012
Klebsiella pneumoniae [9] = assay: In vitro minimal inhibitory concentration (MIC) in brain-heart infusion broth in the presence of hog liver esterase(1:1.5) in Klebsiella pneumoniae 009; assay type: functional; summary of the method: as §1
Streptococcus pyogenes = assay: In vitro minimal inhibitory concentration (MIC) in brain-heart infusion broth in the presence of hog liver esterase(1:1.5) in Streptococcus pyogenes 203; assay type: functional; summary of the method: as §1
Citrobacter koseri [10] = assay: In vitro minimal inhibitory concentration (MIC) in brain-heart infusion broth in the presence of hog liver esterase(1:1.5) in Citrobacter diversus 031; assay type: functional; summary of the method: as §1
Klebsiella pneumoniae [11] = assay: In vitro minimal inhibitory concentration in brain-heart infusion broth in presence of hog liver esterase(1:1.5) in Klebsiella pneumoniae 079; assay type: functional; summary of the method: as §1
Enterobacter cloacae [12] = assay: In vitro minimal inhibitory concentration in brain-heart infusion broth in the presence of hog liver esterase(1:1.5) in […] 009; assay type: functional; summary of the method: as §1

MIC [1] | MIC (Citrobacter koseri [2]) | MIC (Escherichia coli [3]) | MIC (Klebsiella pneumoniae [4]) | MIC (Escherichia coli [5]) | MIC (Morganella morganii) | MIC (Staphylococcus aureus [6]) | MIC (Pseudomonas aeruginosa) | MIC (Staphylococcus aureus [7]) | MIC (Enterobacter cloacae [8]) | MIC (Haemophilus influenzae) | MIC (Klebsiella pneumoniae [9]) | MIC (Streptococcus pyogenes) | MIC (Citrobacter koseri [10]) | MIC (Klebsiella pneumoniae [11]) | MIC (Enterobacter cloacae [12]) | Structure (SMILES)
25 µg/mL | 12.5 µg/mL | > 200 µg/mL | 12.5 µg/mL | 6.25 µg/mL | < 0.39 µg/mL | > 200 µg/mL | 200 µg/mL | 25 µg/mL | 12.5 µg/mL |  |  |  |  |  |  | CCN1CCN(C(=O)N[C@@H](C(=O)N[C@@H]2C(=O)N3[C@@H]2C(O)[C@H](C)[C@@H]3C(=O)OCOC(=O)C(C)(C)C)c2ccccc2)C(=O)C1=O (stereo partly drawn)
 |  | 6.25 µg/mL |  | 6.25 µg/mL | 50 µg/mL | 1.56 µg/mL | 100 µg/mL | 3.12 µg/mL | 12.5 µg/mL | 6.25 µg/mL | 6.25 µg/mL | 0.78 µg/mL |  |  |  | CC1=C(C(=O)OCOC(=O)C(C)(C)C)N2C(=O)[C@H]([C@@H](C)O)[C@H]2C1O (stereo partly drawn)
> 200 µg/mL |  | > 200 µg/mL |  | > 200 µg/mL | > 200 µg/mL | 50 µg/mL | > 200 µg/mL | 25 µg/mL | > 200 µg/mL |  |  |  | > 200 µg/mL | > 200 µg/mL |  | C[C@H]1C(O)[C@@H]2[C@H](NC(=O)COc3ccccc3)C(=O)N2[C@H]1C(=O)OCOC(=O)C(C)(C)C (stereo partly drawn)
 |  | 0.39 µg/mL |  | 0.1 µg/mL | 6.25 µg/mL | < 0.025 µg/mL | 3.12 µg/mL | < 0.025 µg/mL | 0.39 µg/mL | 0.78 µg/mL | 0.2 µg/mL | < 0.025 µg/mL |  |  |  | C[C@@H](O)[C@H]1C(=O)N2C(C(=O)O)=C(SCCN)C[C@H]12 [THIENAMYCIN]
> 200 µg/mL |  | > 200 µg/mL | > 200 µg/mL | 100 µg/mL | > 200 µg/mL | 50 µg/mL | > 200 µg/mL | < 0.025 µg/mL |  | 6.25 µg/mL | > 200 µg/mL | < 0.025 µg/mL | > 200 µg/mL |  | > 200 µg/mL | CC1(C)S[C@@H]2[C@H](NC(=O)COc3ccccc3)C(=O)N2[C@H]1C(=O)O [PENICILLIN V]
> 200 µg/mL | > 200 µg/mL | > 200 µg/mL | > 200 µg/mL | > 200 µg/mL | > 200 µg/mL | > 200 µg/mL | > 200 µg/mL | > 200 µg/mL | > 200 µg/mL |  |  |  |  |  |  | CC(=O)OC1[C@H](C)C(C(=O)OCOC(=O)C(C)(C)C)N2C(=O)[C@H](NC(=O)COc3ccccc3)[C@@H]12 (stereo partly drawn)
> 200 µg/mL |  | > 200 µg/mL |  | > 200 µg/mL | > 200 µg/mL | > 200 µg/mL | > 200 µg/mL | 100 µg/mL | > 200 µg/mL |  |  |  | > 200 µg/mL | > 200 µg/mL |  | C[C@H]1C(=O)[C@@H]2[C@H](NC(=O)OCc3ccccc3)C(=O)N2[C@H]1C(=O)OCOC(=O)C(C)(C)C

Structure (SMILES) | MIC [1] | MIC (Citrobacter koseri [2]) | MIC (Escherichia coli [3]) | MIC (Klebsiella pneumoniae [4]) | MIC (Escherichia coli [5]) | MIC (Morganella morganii) | MIC (Staphylococcus aureus [6]) | MIC (Pseudomonas aeruginosa) | MIC (Staphylococcus aureus [7]) | MIC (Enterobacter cloacae [8]) | MIC (Haemophilus influenzae) | MIC (Klebsiella pneumoniae [9]) | MIC (Streptococcus pyogenes) | MIC (Citrobacter koseri [10]) | MIC (Klebsiella pneumoniae [11]) | MIC (Enterobacter cloacae [12])
N[C@@H](C(=O)N[C@@H]1C(=O)N2C(C(=O)O)=C(Cl)CS[C@H]12)c1ccccc1 [CEFACLOR ANHYDROUS] |  |  | 50 µg/mL |  | 3.12 µg/mL | > 200 µg/mL | 3.12 µg/mL | > 200 µg/mL | 1.56 µg/mL | > 200 µg/mL | 3.12 µg/mL | 1.56 µg/mL | 0.05 µg/mL |  |  | 
